In brackets after ≈: the same amount, converted by molar mass. Several values for one entry are separate records, joined by “and”; a condition that tells them apart may be missing. Equal values may be shown once.
How the values were obtained:
Klebsiella pneumoniae [1] = assay: In vitro antibacterial activity against Klebsiella pneumoniae (A9664); type: functional
In short: (§1)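 Broth microdilution MIC in Nutrient Broth with a final inoculum of 5.0 × 10^5 CFU/mL. Trays incubated 18 h at 35 °C. MIC taken as the lowest antibiotic concentration inhibiting bacterial growth, in µg/mL.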

Proteus vulgaris = assay: In vitro antibacterial activity against Proteus vulgaris (A21559); type: functional; in short: as §1
Mus musculus = assay: Protective dose when administered orally for 50 percent of the mice tested. Mice were treated twice, at 0 and 2 hour after infection with Escherichia coli; type: functional; conditions: po, read-out: PD50
In short: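 Mice infected with E. coli and given test agent orally twice, at 0 and 2 h after infection. PD50 is the dose protecting 50% of animals, expressed as mg/kg per dose.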

Staphylococcus aureus = assay: In vitro antibacterial activity against Staphylococcus aureus (A9537); type: functional; in short: as §1
[2] = Half-life by UV spectrophotometry; type: ADME; conditions: for half-life: read-out: Stability (converted)
In short: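 Chemical stability in solution: about 10^-4 M compound in 0.07 M phosphate buffer, pH 7.4, held at 37 °C. Decay followed by UV spectrophotometry; half-life reported in hours.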

Providencia rettgeri [3] = assay: In vitro antibacterial activity against Providencia rettgeri (A22424); type: functional; in short: as §1
Enterococcus faecalis = assay: In vitro antibacterial activity against Streptococcus faecalis (A20688); type: functional
In short: (§2)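 Streptococcal MIC by broth microdilution in Todd-Hewitt Broth with a final inoculum of 5.0 × 10^5 CFU/mL. Trays incubated 18 h at 35 °C. Endpoint is the lowest concentration preventing growth, in µg/mL.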

Enterobacter cloacae = assay: In vitro antibacterial activity against Enterobacter cloacae (A9659); type: functional; in short: as §1
Streptococcus pyogenes = assay: In vitro antibacterial activity against Streptococcus pyogenes (A9604); type: functional; in short: as §2
Pseudomonas aeruginosa [4] = assay: In vitro antibacterial activity against Pseudomonas aeruginosa (A9843); type: functional; in short: as §1
Streptococcus pneumoniae = assay: In vitro antibacterial activity against Streptococcus pneumoniae (A9585); type: functional; in short: as §2
Escherichia coli [5] = assay: In vitro antibacterial activity against Escherichia coli (A15119); type: functional; in short: as §1
Escherichia coli [6] = assay: In vitro evaluation for the antibacterial activity […] in e) Escherichia coli (A15119); type: functional
Klebsiella pneumoniae [7] = assay: In vitro evaluation for the antibacterial activity […] in Klebsiella pneumoniae (A9664); type: functional
Providencia rettgeri [8] = assay: IIn vitro antibacterial activity against Providencia rettgeri (A22424); type: functional; in short: as §1
Pseudomonas aeruginosa [9] = assay: In vitro evaluation for the antibacterial activity […] in Pseudomonas aeruginosa (A9843); type: functional
[10] = Providencia rettgeri, read-out: MIC
[11] = Streptococcus pyogenes, read-out: MIC
[12] = Pseudomonas aeruginosa, read-out: MIC

| Compound | MIC (Providencia rettgeri [3]; [10]) | MIC (Escherichia coli [5]) | Stability [2] | MIC (Providencia rettgeri [3]) | MIC (Streptococcus pyogenes) | MIC (Pseudomonas aeruginosa [4]) | MIC (Pseudomonas aeruginosa [9]) | MIC (Klebsiella pneumoniae [1]) | MIC (Proteus vulgaris) | ED50 (Mus musculus) | MIC (Staphylococcus aureus) | half-life [2] | MIC (Enterococcus faecalis) | MIC (Enterobacter cloacae) | MIC (Streptococcus pyogenes; [11]) | MIC (Pseudomonas aeruginosa [4]; [12]) | MIC (Streptococcus pneumoniae) | MIC (Escherichia coli [6]) | MIC (Klebsiella pneumoniae [7]) | MIC (Providencia rettgeri [8]) |
| --- | --- | --- | --- | --- | --- | --- | --- | --- | --- | --- | --- | --- | --- | --- | --- | --- | --- | --- | --- | --- |
| C[C@@H](O)[C@H]1C(=O)N2C(C(=O)O)=C(SCc3cccnc3)[C@H](C)[C@H]12 | 16 µg/mL (≈ 47.8 µM) | 0.016 µg/mL (≈ 0.0478 µM) | – | – | – | – | – | 0.13 µg/mL (≈ 0.389 µM) | 0.03 µg/mL (≈ 0.0897 µM) | 17 mg/kg | 0.016 µg/mL (≈ 0.0478 µM) | 65 h | 2 µg/mL (≈ 5.98 µM) | 0.13 µg/mL (≈ 0.389 µM) | 0.016 µg/mL (≈ 0.0478 µM) | 125 µg/mL (≈ 374 µM) | 0.016 µg/mL (≈ 0.0478 µM) | – | – | – |
| C[C@H]1C(SCc2cccnc2)=C(C(=O)O)N2C(=O)[C@H](CN)[C@@H]12 | 0.25 µg/mL (≈ 0.783 µM) | – | – | – | – | – | – | 0.03 µg/mL (≈ 0.0939 µM) | 0.016 µg/mL (≈ 0.0501 µM) | > 25 mg/kg | 0.5 µg/mL (≈ 1.57 µM) | 1.5 h | 125 µg/mL (≈ 391 µM) | 0.016 µg/mL (≈ 0.0501 µM) | 0.5 µg/mL (≈ 1.57 µM) | 1 µg/mL (≈ 3.13 µM) | 0.5 µg/mL (≈ 1.57 µM) | 0.008 µg/mL (≈ 0.025 µM) | – | – |
| C[C@H]1C(SCc2cccnc2)=C(C(=O)O)N2C(=O)[C@H](CO)[C@@H]12 | – | – | – | – | – | – | – | – | 0.13 µg/mL (≈ 0.406 µM) | 7 mg/kg | 0.008 µg/mL (≈ 0.025 µM) | 45 h | 4 µg/mL (≈ 12.5 µM) | 0.06 µg/mL (≈ 0.187 µM) | 0.004 µg/mL (≈ 0.0125 µM) | 125 µg/mL (≈ 390 µM) | 0.002 µg/mL (≈ 0.00624 µM) | 0.016 µg/mL (≈ 0.0499 µM) | 0.06 µg/mL (≈ 0.187 µM) | 0.5 µg/mL (≈ 1.56 µM) |
| C[C@@H](N)[C@H]1C(=O)N2C(C(=O)O)=C(SCc3cccnc3)[C@H](C)[C@H]12 | 2 µg/mL (≈ 6 µM) | – | – | – | – | – | – | 0.13 µg/mL (≈ 0.39 µM) | 0.016 µg/mL (≈ 0.048 µM) | 8 mg/kg | 2 µg/mL (≈ 6 µM) | 3 h | 63 µg/mL (≈ 189 µM) | 0.06 µg/mL (≈ 0.18 µM) | 4 µg/mL (≈ 12 µM) | 1 µg/mL (≈ 3 µM) | 4 µg/mL (≈ 12 µM) | 0.03 µg/mL (≈ 0.09 µM) | – | – |

Now from value to compound, other results behind:

| MIC (Providencia rettgeri [3]; [10]) | MIC (Escherichia coli [5]) | Stability [2] | MIC (Providencia rettgeri [3]) | MIC (Streptococcus pyogenes) | MIC (Pseudomonas aeruginosa [4]) | MIC (Pseudomonas aeruginosa [9]) | Compound | MIC (Klebsiella pneumoniae [1]) | MIC (Proteus vulgaris) | ED50 (Mus musculus) | MIC (Staphylococcus aureus) | half-life [2] | MIC (Enterococcus faecalis) | MIC (Enterobacter cloacae) | MIC (Streptococcus pyogenes; [11]) | MIC (Pseudomonas aeruginosa [4]; [12]) | MIC (Streptococcus pneumoniae) | MIC (Escherichia coli [6]) | MIC (Klebsiella pneumoniae [7]) | MIC (Providencia rettgeri [8]) |
| --- | --- | --- | --- | --- | --- | --- | --- | --- | --- | --- | --- | --- | --- | --- | --- | --- | --- | --- | --- | --- |
| 64 µg/mL (≈ 152 µM) | 32 µg/mL (≈ 75.9 µM) | – | – | – | – | – | C[C@H]1C(SCc2ccccn2)=C(C(=O)O)N2C(=O)[C@H](/C=C/CNc3ccccc3)[C@@H]12 | 64 µg/mL (≈ 152 µM) | 64 µg/mL (≈ 152 µM) | – | 0.25 µg/mL (≈ 0.593 µM) | 35 h | > 64 µg/mL | 64 µg/mL (≈ 152 µM) | – | 64 µg/mL (≈ 152 µM) | – | – | – | – |
| 2 µg/mL (≈ 5.77 µM) | – | 72 h | 2 µg/mL (≈ 5.77 µM) | 0.25 µg/mL and 0.56 µg/mL | 125 µg/mL (≈ 361 µM) | – | C=CC(O)[C@H]1C(=O)N2C(C(=O)O)=C(SCc3ccccn3)[C@H](C)[C@H]12 (stereo partly specified) | – | – | – | – | 72 h | – | – | – | 125 µg/mL (≈ 361 µM) | – | – | – | – |
| 32 µg/mL (≈ 86.2 µM) | 8 µg/mL (≈ 21.5 µM) | – | – | – | – | 125 µg/mL (≈ 337 µM) | C[C@H]1C(SCc2ccccn2)=C(C(=O)O)N2C(=O)[C@H](/C=C/CN=[N+]=[N-])[C@@H]12 | 16 µg/mL (≈ 43.1 µM) | 8 µg/mL (≈ 21.5 µM) | – | 0.06 µg/mL (≈ 0.162 µM) | 21 h | 32 µg/mL (≈ 86.2 µM) | 32 µg/mL (≈ 86.2 µM) | 0.03 µg/mL (≈ 0.0808 µM) | – | 0.03 µg/mL (≈ 0.0808 µM) | – | – | – |
| 16 µg/mL (≈ 46.2 µM) | 8 µg/mL (≈ 23.1 µM) | – | – | – | – | – | C[C@H]1C(SCc2ccccn2)=C(C(=O)O)N2C(=O)[C@H](/C=C/CO)[C@@H]12 | 16 µg/mL (≈ 46.2 µM) | 8 µg/mL (≈ 23.1 µM) | – | 1 µg/mL (≈ 2.89 µM) | 21 h | 125 µg/mL (≈ 361 µM) | 32 µg/mL (≈ 92.4 µM) | 0.06 µg/mL (≈ 0.173 µM) | 125 µg/mL (≈ 361 µM) | 0.13 µg/mL (≈ 0.375 µM) | – | – | – |

From ChEMBL document CHEMBL1125400, “Synthesis and antibacterial activity of some novel 6-methyl- and 6-propenyl-substituted carbapenems” (J Med Chem, 1992)
